Assay results published in ChEMBL document CHEMBL1121505, “Retinoic acid analogues. Synthesis and potential as cancer chemopreventive agents” (J Med Chem, 1980).

How the values were obtained:
Format in all cases: functional
[1] = Inhibition of skin tumor promoter -induced mouse epidermal ornithine decarboxylase (ODC) activity on TPA-induced mouse epidermis at a dose of 1.7(nmol)
Summary of the method: (§1)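 Female CD-1 mice, 7–9 weeks, shaved dorsal skin 1–2 days before, no hair regrowth. Retinoid applied topically in 0.2 mL acetone 1 h before single topical TPA (10.5 μg, 17 nmol, in 0.2 mL acetone). Killed 5 h after TPA. Five mice per group, skins pooled. Epidermal 30000g supernatant in 50 mM sodium phosphate, 0.1 mM pyridoxal phosphate, 0.1 mM EDTA.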

[2] = Inhibition of skin tumor promoter -induced mouse epidermal ornithine decarboxylase (ODC) activity on TPA-induced mouse epidermis at a dose of 17(nmol); summary of the method: as §1
[3] = Inhibition of skin tumor promoter -induced mouse epidermal ornithine decarboxylase (ODC) activity on TPA-induced mouse epidermis at a dose of 170(nmol); summary of the method: as §1

inhibition [1]	inhibition [2]	inhibition [3]	Structure (SMILES)
46%	63%	95%	CCOC(=O)/C=C(C)/C=C/C=C(C)/C=C/C1=CC2CCC1C2 (stereo unspecified)
3%	46%	92%	CC(=O)Oc1cccc(/C=C/C=C(C)/C=C/C2=C(C)CCCC2(C)C)c1
91%	–	–	CC1=C(/C=C/C(C)=C/C=C/C(C)=C/C(=O)O)C(C)(C)CCC1

The next lines start with the molecule.

Structure (SMILES)	inhibition [1]	inhibition [2]	inhibition [3]
CC1=C(/C=C/C(C)=C/C=C/C(C)=C/c2nn[nH]n2)C(C)(C)CCC1	3%	13%	2%
COCCOCCOC(=O)/C=C(C)/C=C/C=C(C)/C=C/C1=C(C)CCCC1(C)C	70%	92%	97%
CCC1=C(/C=C/C(C)=C/C=C/C(C)=C/C(=O)O)C(C)(C)CCC1	66%	86%	87%
